Bounds are passed on as bounds.

Series [1] is described as follows: Metabolic stability in mouse hepatic microsomes assessed as compound remaining at 60 mins. The format is ADME. The settings on record: liver microsomes, read-out: Stability. The essentials:
(§1)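 Test compound incubated with liver microsomes, human or mouse according to the line (the text also calls these liver homogenates). Read-out was the percentage of parent compound remaining after 60 min.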
For orientation: Microsomes from liver hold many membrane-bound enzymes, among them those of drug oxidation.

Another series deals with Hepatocyte. Briefly: Cytotoxicity against human hepatocytes. It counts as cell-based.
Series [2] deals with Kappa-type opioid receptor (Homo sapiens) (UniProt P41145). Briefly: Binding affinity to kappa-opioid receptor at 10 uM.
Series [3] has as its target T1, Type-1 angiotensin II receptor (Homo sapiens, UniProt P30556).
T1 sequence (P30556 whole entry): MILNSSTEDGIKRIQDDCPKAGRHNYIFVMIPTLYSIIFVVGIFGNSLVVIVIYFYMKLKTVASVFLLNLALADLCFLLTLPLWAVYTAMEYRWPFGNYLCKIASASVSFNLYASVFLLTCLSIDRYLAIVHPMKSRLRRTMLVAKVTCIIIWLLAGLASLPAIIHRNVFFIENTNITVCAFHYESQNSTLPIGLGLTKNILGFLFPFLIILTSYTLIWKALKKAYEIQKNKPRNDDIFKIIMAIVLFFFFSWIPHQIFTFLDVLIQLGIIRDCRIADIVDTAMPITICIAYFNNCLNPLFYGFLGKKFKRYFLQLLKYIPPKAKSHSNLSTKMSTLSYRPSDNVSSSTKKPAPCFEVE
Briefly: Inhibition of AT1 receptor.

Series [4] can be described thus: Metabolic stability in plasma. The format is ADME, cell-free.
The nature of series [5]: Binding affinity to benzodiazepinone receptor at 10 uM.
The target of series [6] is T2, Apelin receptor (Homo sapiens) (UniProt P35414).
T2 sequence (whole entry): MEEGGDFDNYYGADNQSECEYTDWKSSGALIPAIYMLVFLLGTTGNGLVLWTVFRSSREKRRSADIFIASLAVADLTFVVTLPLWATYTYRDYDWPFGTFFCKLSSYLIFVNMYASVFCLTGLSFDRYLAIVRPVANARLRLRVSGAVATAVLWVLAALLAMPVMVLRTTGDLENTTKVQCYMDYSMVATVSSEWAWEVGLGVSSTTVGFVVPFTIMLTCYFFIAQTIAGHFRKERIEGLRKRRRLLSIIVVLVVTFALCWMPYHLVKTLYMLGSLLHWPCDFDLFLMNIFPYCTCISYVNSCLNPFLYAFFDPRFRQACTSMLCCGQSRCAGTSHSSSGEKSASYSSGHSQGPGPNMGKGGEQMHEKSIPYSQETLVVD
The series can be described thus: Antagonist activity at APJ receptor assessed as inhibition of apelin13-induced cAMP accumulation. The format is functional. On the technique in general: cAMP levels reflect the balance of adenylyl cyclase and phosphodiesterase activity.

Series [7] is described as follows: Metabolic stability in human hepatic microsomes assessed as compound remaining at 60 mins. It counts as ADME. The settings on record: liver microsomes, read-out: Stability. The method, boiled down: as §1
Another series has as its system Plasma. The series can be described thus: Plasma protein binding in mouse. It counts as ADME, cell-free.
Another series concerns the target T3, Apelin receptor (Homo sapiens, UniProt P35414).
T3 sequence (P35414 whole entry): T2 sequence (whole entry)
Briefly: Antagonist activity at APJ receptor expressed in CHOK1 cells assessed as inhibition of apelin13-induced beta-arrestin recruitment after 90 mins by luminescence assay. The format is functional, cell-based, CHO-K1. In general terms: Arrestin recruitment assays detect the binding of arrestin to an activated receptor.

The nature of series [8]: Selectivity ratio of IC50 for AT1 receptor to IC50 for APJ receptor (unknown receptor).
Series [9] in a line: Drug degradation in aqueous acetonitrile solution assessed as ester bond hydrolysis. It counts as physicochemical. The settings on record: buffer.

Kappa-type opioid receptor (Homo sapiens), sequence (P41145 whole entry): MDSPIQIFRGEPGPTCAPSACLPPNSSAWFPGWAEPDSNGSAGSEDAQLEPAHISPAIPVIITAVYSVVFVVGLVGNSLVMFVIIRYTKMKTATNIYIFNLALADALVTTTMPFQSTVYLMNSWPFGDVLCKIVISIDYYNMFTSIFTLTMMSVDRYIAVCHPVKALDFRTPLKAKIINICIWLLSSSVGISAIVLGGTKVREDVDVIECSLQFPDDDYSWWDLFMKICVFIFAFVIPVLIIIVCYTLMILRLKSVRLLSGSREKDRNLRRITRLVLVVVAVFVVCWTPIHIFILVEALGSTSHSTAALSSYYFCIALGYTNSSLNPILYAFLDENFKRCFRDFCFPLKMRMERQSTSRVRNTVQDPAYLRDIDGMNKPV

Take `O=C(Oc1coc(CSc2ncccn2)cc1=O)c1ccc([N+](=O)[O-])cc1`: the remaining at 1 h in series [1] worked out at 4.9%; in series [7], 4.2%. Also, the Activity was above 50 µM with Hepatocyte, below 50% in series [2] and below 70% in series [5]. Moreover, in series [3], the IC50 is above 79 µM. In [4], this compound had a Stability of 42.2%. The inhibition result in [6] is “Dose-dependent effect”. This compound returned a PPB with Plasma of 99.1%.
Take `O=C(Oc1coc(CSc2ccc(OC(F)(F)F)cc2)cc1=O)c1ccc(Cl)c([N+](=O)[O-])c1`: the IC50 in [3] is above 79 µM; on Apelin receptor, 24 µM. Moreover, in series [8], the Ratio IC50 is above 3.
On the same counts, the results for `Cc1ccnc(S(=O)(=O)Cc2cc(=O)c(OC(=O)c3ccc(Cl)c([N+](=O)[O-])c3)co2)n1` are above 79 µM, 3.21 µM and above 25.
As for `O=C(Oc1coc(CSc2ccc(Cl)cc2)cc1=O)c1ccc(Cl)c([N+](=O)[O-])c1`, the IC50 in series [3] was above 79 µM; at Apelin receptor, 4.53 µM. Also, in series [8], the Ratio IC50 was above 17.
`Cc1ccc(SCc2cc(=O)c(OC(=O)c3ccc(Cl)c([N+](=O)[O-])c3)co2)cc1`: the IC50 was above 79 µM in series [3] and 12.8 µM on Apelin receptor. In [8], the Ratio IC50 was above 6.
With `Cc1ccnc(SCc2cc(=O)c(OC(=O)c3ccc(Cl)c([N+](=O)[O-])c3)co2)n1`, the Drug degradation entry in series [9] is recorded as “Active”.
In the case of `N#Cc1ccc(C(=O)Oc2coc(CSc3ncccn3)cc2=O)cc1`, the IC50 in [3] was above 79 µM; at Apelin receptor, 6.59 µM. In series [8], the Ratio IC50 is above 12.

For orientation: IC50 means the midpoint of a concentration-inhibition curve.

Source of the values: ChEMBL document CHEMBL2157975 (Bioorg Med Chem Lett, 2012).
